Data from ChEMBL document CHEMBL1137764, “Design, synthesis, antibacterial activity and physicochemical parameters of novel N-4-piperazinyl derivatives of norfloxacin” (Bioorg Med Chem, 2009).
In brackets after ≈: the same amount, converted by molar mass.

Experiments:
Staphylococcus aureus [1] = assay: Antimicrobial activity against Staphylococcus aureus at 64 ug/ml after 24 hrs by agar diffusion technique; assay type: functional; details: read-out: DIZ
In short: (§1)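 Strains came from a university microbiology department. Inocula were 10⁶ CFU/mL. Mueller-Hinton agar was seeded with culture, poured 3–4 mm thick, and 10 mm cups were bored. Compounds were dissolved in DMF (10 mg/mL stock), diluted, and the solution was placed in the cups. Plates were incubated at 37 °C overnight. Inhibition zone diameter (mm) was read at 24 h.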

Klebsiella pneumoniae [2] = assay: Antimicrobial activity against Klebsiella pneumoniae at 16 ug/ml after 24 hrs by agar diffusion technique; assay type: functional; details: read-out: DIZ; in short: as §1
Pseudomonas aeruginosa [3] = assay: Antimicrobial activity against Pseudomonas aeruginosa at 512 ug/ml after 24 hrs by agar diffusion technique; assay type: functional; details: read-out: DIZ; in short: as §1
Klebsiella pneumoniae [4] = assay: Antimicrobial activity against Klebsiella pneumoniae at 128 ug/ml after 24 hrs by agar diffusion technique; assay type: functional; details: read-out: DIZ; in short: as §1
Escherichia coli [5] = assay: Antimicrobial activity against Escherichia coli at 512 ug/ml after 24 hrs by agar diffusion technique; assay type: functional; details: read-out: DIZ; in short: as §1
Staphylococcus aureus [6] = assay: Antimicrobial activity against Staphylococcus aureus at 128 ug/ml after 24 hrs by agar diffusion technique; assay type: functional; details: read-out: DIZ; in short: as §1
Escherichia coli [7] = assay: Antimicrobial activity against Escherichia coli at 4 ug/ml after 24 hrs by agar diffusion technique; assay type: functional; details: read-out: DIZ; in short: as §1
Pseudomonas aeruginosa [8] = assay: Antimicrobial activity against Pseudomonas aeruginosa at 16 ug/ml after 24 hrs by agar diffusion technique; assay type: functional; details: read-out: DIZ; in short: as §1
Staphylococcus aureus [9] = assay: Antimicrobial activity against Staphylococcus aureus at 512 ug/ml after 24 hrs by agar diffusion technique; assay type: functional; details: read-out: DIZ; in short: as §1
Escherichia coli [10] = assay: Antimicrobial activity against Escherichia coli after 24 hrs by agar diffusion technique; assay type: functional; details: for MIC: Escherichia coli, 24 h
In short: (§2)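 Agar cup diffusion on Mueller-Hinton agar seeded from 10⁶ CFU/mL suspensions, with 10 mm cups in a 3–4 mm layer. Compounds were in DMF (10 mg/mL stock) at several concentrations. Plates were incubated at 37 °C and zones measured after 24 h. MIC was taken as the intercept of the plot of log concentration against inhibition zone diameter.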

Pseudomonas aeruginosa [11] = assay: Antimicrobial activity against Pseudomonas aeruginosa at 4 ug/ml after 24 hrs by agar diffusion technique; assay type: functional; details: read-out: DIZ; in short: as §1
Staphylococcus aureus [12] = assay: Antimicrobial activity against Staphylococcus aureus at 16 ug/ml after 24 hrs by agar diffusion technique; assay type: functional; details: read-out: DIZ; in short: as §1
[13] = Octanol-phosphate buffer partition coefficient, log D at pH 7.4 by spectrophotometry; assay type: physicochemical
In short: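 Shake-flask method. A 0.2 mg/mL stock was diluted into pH 7.4 phosphate buffer and mixed with an equal volume of n-octanol, phases mutually presaturated and protected from light. Samples were vortexed 3 min, then shaken 5 h at 25 °C. Both phases were assayed by UV at 270–280 nm. D is the molar concentration ratio, octanol to aqueous.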

Klebsiella pneumoniae [14] = assay: Antimicrobial activity against Klebsiella pneumoniae at 4 ug/ml after 24 hrs by agar diffusion technique; assay type: functional; details: read-out: DIZ; in short: as §1
Escherichia coli [15] = assay: Antimicrobial activity against Escherichia coli at 128 ug/ml after 24 hrs by agar diffusion technique; assay type: functional; details: read-out: DIZ; in short: as §1
Pseudomonas aeruginosa [16] = assay: Antimicrobial activity against Pseudomonas aeruginosa at 64 ug/ml after 24 hrs by agar diffusion technique; assay type: functional; details: read-out: DIZ; in short: as §1
Klebsiella pneumoniae [17] = assay: Antimicrobial activity against Klebsiella pneumoniae at 64 ug/ml after 24 hrs by agar diffusion technique; assay type: functional; details: read-out: DIZ; in short: as §1
Pseudomonas aeruginosa [18] = assay: Antimicrobial activity against Pseudomonas aeruginosa after 24 hrs by agar diffusion technique; assay type: functional; details: for MIC: Pseudomonas aeruginosa, 24 h; in short: as §2
Staphylococcus aureus [19] = assay: Antimicrobial activity against Staphylococcus aureus after 24 hrs by agar diffusion technique; assay type: functional; details: for MIC: Staphylococcus aureus, 24 h; in short: as §2
Pseudomonas aeruginosa [20] = assay: Antimicrobial activity against Pseudomonas aeruginosa at 128 ug/ml after 24 hrs by agar diffusion technique; assay type: functional; details: read-out: DIZ; in short: as §1
Staphylococcus aureus [21] = assay: Antimicrobial activity against Staphylococcus aureus at 4 ug/ml after 24 hrs by agar diffusion technique; assay type: functional; details: read-out: DIZ; in short: as §1
Escherichia coli [22] = assay: Antimicrobial activity against Escherichia coli at 64 ug/ml after 24 hrs by agar diffusion technique; assay type: functional; details: read-out: DIZ; in short: as §1
Klebsiella pneumoniae [23] = assay: Antimicrobial activity against Klebsiella pneumoniae at 512 ug/ml after 24 hrs by agar diffusion technique; assay type: functional; details: read-out: DIZ; in short: as §1
Klebsiella pneumoniae [24] = assay: Antimicrobial activity against Klebsiella pneumoniae after 24 hrs by agar diffusion technique; assay type: functional; details: for MIC: Klebsiella pneumoniae, 24 h; in short: as §2
Escherichia coli [25] = assay: Antimicrobial activity against Escherichia coli at 16 ug/ml after 24 hrs by agar diffusion technique; assay type: functional; details: read-out: DIZ; in short: as §1

`CCn1cc(C(=O)O)c(=O)c2cc(F)c(N3CCN(CN4N=C(C)CC4=O)CC3)cc21` gave a zone of inhibition at 64 µg/mL (Staphylococcus aureus [1]) of 7 mm, a zone of inhibition at 16 µg/mL (Klebsiella pneumoniae [2]) of 2 mm and a zone of inhibition at 512 µg/mL (Pseudomonas aeruginosa [3]) of 18 mm. The zone of inhibition at 128 µg/mL (Klebsiella pneumoniae [4]) was 6 mm, the zone of inhibition at 512 µg/mL (Escherichia coli [5]) was 10 mm and the zone of inhibition at 128 µg/mL (Staphylococcus aureus [6]) was 3 mm. It also gave a zone of inhibition at 4 µg/mL (Escherichia coli [7]) of 8 mm, a zone of inhibition at 16 µg/mL (Pseudomonas aeruginosa [8]) of 3 mm and a zone of inhibition at 512 µg/mL (Staphylococcus aureus [9]) of 3 mm. The logMIC (Escherichia coli [10]) was 0, the MIC (Escherichia coli [10]) was under 1 µg/mL and the zone of inhibition at 4 µg/mL (Pseudomonas aeruginosa [11]) was 0 mm. For the same compound, the zone of inhibition at 16 µg/mL (Staphylococcus aureus [12]) was 0 mm, the logD [13] was -0.85 and the zone of inhibition at 4 µg/mL (Klebsiella pneumoniae [14]) was 0 mm. The zone of inhibition at 128 µg/mL (Escherichia coli [15]) was 10 mm, the zone of inhibition at 64 µg/mL (Pseudomonas aeruginosa [16]) was 3 mm and the zone of inhibition at 64 µg/mL (Klebsiella pneumoniae [17]) was 3 mm. For the same compound, the logMIC (Pseudomonas aeruginosa [18]) was 0.95, the MIC (Pseudomonas aeruginosa [18]) was 9 µg/mL (≈ 21 µM) and the logMIC (Staphylococcus aureus [19]) was 1. The MIC (Staphylococcus aureus [19]) was 10 µg/mL (≈ 23.3 µM), the zone of inhibition at 128 µg/mL (Pseudomonas aeruginosa [20]) was 7 mm and the zone of inhibition at 4 µg/mL (Staphylococcus aureus [21]) was 0 mm. For the same compound, the zone of inhibition at 64 µg/mL (Escherichia coli [22]) was 10 mm, the zone of inhibition at 512 µg/mL (Klebsiella pneumoniae [23]) was 11 mm and the logMIC (Klebsiella pneumoniae [24]) was 0.9. It also gave an MIC (Klebsiella pneumoniae [24]) of 8 µg/mL (≈ 18.6 µM) and a zone of inhibition at 16 µg/mL (Escherichia coli [25]) of 8 mm.

`CCn1cc(C(=O)O)c(=O)c2cc(F)c(N3CCN(C=O)CC3)cc21` [4-N-FORMYL-1-PIPERAZINYL-NORFLOXACIN] showed a zone of inhibition at 64 µg/mL (Staphylococcus aureus [1]) of 8 mm, a zone of inhibition at 16 µg/mL (Klebsiella pneumoniae [2]) of 0 mm and a zone of inhibition at 512 µg/mL (Pseudomonas aeruginosa [3]) of 13 mm. The zone of inhibition at 128 µg/mL (Klebsiella pneumoniae [4]) was 0 mm, the zone of inhibition at 512 µg/mL (Escherichia coli [5]) was 13 mm and the zone of inhibition at 128 µg/mL (Staphylococcus aureus [6]) was 15 mm. For the same compound, the zone of inhibition at 4 µg/mL (Escherichia coli [7]) was 2 mm, the zone of inhibition at 16 µg/mL (Pseudomonas aeruginosa [8]) was 2 mm and the zone of inhibition at 512 µg/mL (Staphylococcus aureus [9]) was 12 mm. For the same compound, the logMIC (Escherichia coli [10]) was 1.04, the MIC (Escherichia coli [10]) was 11 µg/mL (≈ 31.7 µM) and the zone of inhibition at 4 µg/mL (Pseudomonas aeruginosa [11]) was 0 mm. For the same compound, the zone of inhibition at 16 µg/mL (Staphylococcus aureus [12]) was 8 mm, the logD [13] was 0.087 and the zone of inhibition at 4 µg/mL (Klebsiella pneumoniae [14]) was 0 mm. For the same compound, the zone of inhibition at 128 µg/mL (Escherichia coli [15]) was 4 mm, the zone of inhibition at 64 µg/mL (Pseudomonas aeruginosa [16]) was 7 mm and the zone of inhibition at 64 µg/mL (Klebsiella pneumoniae [17]) was 0 mm. The logMIC (Pseudomonas aeruginosa [18]) was 0.78, the MIC (Pseudomonas aeruginosa [18]) was 6 µg/mL (≈ 17.3 µM) and the logMIC (Staphylococcus aureus [19]) was 0. The MIC (Staphylococcus aureus [19]) was under 1 µg/mL, the zone of inhibition at 128 µg/mL (Pseudomonas aeruginosa [20]) was 13 mm and the zone of inhibition at 4 µg/mL (Staphylococcus aureus [21]) was 7 mm. For the same compound, the zone of inhibition at 64 µg/mL (Escherichia coli [22]) was 2 mm, the zone of inhibition at 512 µg/mL (Klebsiella pneumoniae [23]) was 8 mm and the logMIC (Klebsiella pneumoniae [24]) was 2.11. For the same compound, the MIC (Klebsiella pneumoniae [24]) was 128 µg/mL (≈ 369 µM) and the zone of inhibition at 16 µg/mL (Escherichia coli [25]) was 2 mm.
